Test results: ChEMBL document CHEMBL1150310, “Development of novel water-soluble photocleavable protective group and its application for design of photoresponsive paclitaxel prodrugs” (Bioorg Med Chem, 2008)
Values after ≈ are worked out from the molar mass of the structure shown.

What was measured:
Assay type in all cases: physicochemical
[1] = Solubility in water at 15 degC; details: in the assay text read “25 degC” for “15 degC”
Outline: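 The filtrate of the aqueous preparation was analysed by RP-HPLC. Water solubility was quantified against a calibration curve built from standard solutions of known prodrug amounts.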

[2] = Stability in solid state at -20 degC after 4 months; details: 2922 h
[3] = Photostability in phosphate-buffered saline assessed as paclitaxel release at pH 7.4 after 4 mins of irradiation with UV laser of 355 nm, 10 Hzm 5 mJ irradiation; details: buffer, pH 7.4, 4 min
Outline: (§1)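 The conversion profile was measured in 10 mM PBS (pH 7.4) under pulsed UV laser irradiation (355 nm, 10 Hz, 5 mJ). The released isotaxel then undergoes spontaneous O–N intramolecular acyl migration to give paclitaxel.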

[4] = Photostability in phosphate-buffered saline assessed as paclitaxel release at pH 7.4 after 4 mins of irradiation with UV light of 365 nm, 6W irradiation; details: buffer, pH 7.4, 4 min
Outline: (§2)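 Prodrug, coumarin or parent drug, as a 2 mM DMSO stock, was diluted 3:297 into 10 mM PBS (pH 7.4). It was irradiated at room temperature with a 365 nm, 6 W UV lamp, and conversion was followed by HPLC.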

[5] = Photostability in phosphate-buffered saline assessed as paclitaxel release at pH 7.4 after irradiation with UV laser of 355 nm, 10 Hzm 5 mJ irradiation; details: buffer; outline: as §1
[6] = Stability in phosphate-buffered saline at pH 7.4 at 4 degC after 1 month; details: buffer, pH 7.4, 730.5 h
[7] = Photostability in phosphate-buffered saline assessed as 7-[Bis-[2-[[2-(dimethylamino)ethyl]amino]-2-oxoethyl]amino]-4-(hydroxymethyl) coumarin hydrochloride release at pH 7.4 after 1 hr of irradiation with UV light of 365 nm, 6W irradiation; details: buffer, pH 7.4, 1 h; outline: as §2

Row | solubility [1] [µg/mL] | Stability [2] | Activity [3] [%] | Activity [4] [%] | t1/2 [5] [min] | Stability [6] | Activity [7] [%] | SMILES
1 | > 100000 | Stable | 24 | 69 | 15.1 | Stable | 11 | CC(=O)O[C@H]1C(=O)[C@@]2(C)[C@H]([C@H](OC(=O)c3ccccc3)[C@]3(O)C[C@H](OC(=O)[C@H](OC(=O)c4ccccc4)[C@@H](NC(=O)OCc4cc(=O)oc5cc(N(CC(=O)NCCN(C)C)CC(=O)NCCN(C)C)ccc45)c4ccccc4)C(C)=C1C3(C)C)[C@]1(OC(C)=O)CO[C@@H]1C[C@@H]2O.Cl
2 | 450 (≈ 527 µM) | – | – | – | – | – | – | CC(=O)O[C@H]1C(=O)[C@@]2(C)[C@H]([C@H](OC(=O)c3ccccc3)[C@]3(O)C[C@H](OC(=O)[C@H](OC(=O)c4ccccc4)[C@@H](N)c4ccccc4)C(C)=C1C3(C)C)[C@]1(OC(C)=O)CO[C@@H]1C[C@@H]2O [ISOTAXEL]
